ChEMBL document CHEMBL4364267, “Hydrogen sulfide donating ent-kaurane and spirolactone-type 6,7-seco-ent-kaurane derivatives: Design, synthesis and antiproliferative properties” (Eur J Med Chem, 2019)
Activity calls are given as the source filed them. The calls are words filed in the database; no cut-off is given here.

Legend:
A549 = experiment: Antiproliferative activity against human A549 cells assessed as reduction in cell viability after 72 hrs by MTT assay; assay type: functional, cell-based; conditions: A549, 72 h
How it was run: (§1)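 MTT assay over 72 h, compounds at 64, 16, 4, 1, 0.25, 0.0625 and 0.015625 μM. MTT solution (5 mg/mL) and DMSO added afterwards, 10 min at room temperature, absorbance read at 490 nm. IC50 calculated as the mean ± SD of three independent experiments.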

Bel-7402 = experiment: Antiproliferative activity against human Bel7402 cells assessed as reduction in cell viability after 72 hrs by MTT assay; assay type: functional, cell-based; conditions: Bel-7402, 72 h; how it was run: as §1
K562 = experiment: Antiproliferative activity against human K562 cells assessed as reduction in cell viability after 72 hrs by MTT assay; assay type: functional, cell-based; conditions: K562, 72 h; how it was run: as §1
L02 = experiment: Cytotoxicity against human L02 cells assessed as reduction in cell viability after 72 hrs by MTT assay; assay type: cell-based; conditions: L02, 72 h; how it was run: as §1
[1] = Induction of H2S generation in PBS containing Na2S and MB+ cocktail in presence of TCEP/L-cysteine measured at 15 to 20 mins after 20 mins compound incubation by methylene blue dye based UV-Vis spectrophotometric method; assay type: functional
How it was run: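 Na2S standards (5–150 μM) in sodium phosphate buffer reacted 20 min at room temperature with methylene blue cocktail (FeCl3/HCl, N,N-dimethyl-1,4-phenylenediamine/HCl, Zn(OAc)2) to build a 670 nm calibration curve. Compounds from 40 mM THF stock added to phosphate buffer with 1 mM TCEP or L-cysteine. Aliquots taken into the cocktail at set times, incubated 20 min, read at 670 nm. Mean of three experiments.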

SGC-7901 = experiment: Antiproliferative activity against human SGC7901 cells assessed as reduction in cell viability after 72 hrs by MTT assay; assay type: functional, cell-based; conditions: SGC-7901, 72 h; how it was run: as §1
PBMC = experiment: Cytotoxicity against human PBMC assessed as reduction in cell viability after 72 hrs by MTT assay; assay type: cell-based; how it was run: as §1

SMILES: C=C1C(=O)[C@]23[C@H](OC(=O)c4ccccc4C(=O)Oc4ccc(-c5cc(=S)ss5)cc4)[C@H]1CC[C@H]2[C@@]12CO[C@]3(O)[C@@H](O)[C@@H]1C(C)(C)CC[C@@H]2OC(C)=O
- IC50 (A549): 16.7 µM
- IC50 (Bel-7402): 7.68 µM
- IC50 (K562): 11.4 µM
- IC50 (L02): > 50 µM
- Activity [1]: Active
- IC50 (SGC-7901): 12.4 µM
- IC50 (PBMC): 39.5 µM

SMILES: O=C(O)CCCCC1CCSS1 (stereo not drawn) [LIPOIC ACID, ALPHA]
- IC50 (A549): > 50 µM
- IC50 (Bel-7402): > 50 µM
- IC50 (K562): > 50 µM
- IC50 (L02): > 50 µM
- IC50 (SGC-7901): > 50 µM
- IC50 (PBMC): > 50 µM

SMILES: C=C1C(=O)[C@@]23C(=O)OC[C@]4(C(=O)CCC(C)(C)[C@H]4C=O)[C@@H]2CC[C@@H]1[C@H]3OC(=O)CCC(=O)Oc1ccc(-c2cc(=S)ss2)cc1
- IC50 (A549): 5.54 µM
- IC50 (Bel-7402): 1.38 µM
- IC50 (K562): 1.82 µM
- IC50 (L02): 18.2 µM
- Activity [1]: Active
- IC50 (SGC-7901): 4.24 µM
- IC50 (PBMC): 16.6 µM

SMILES: C=C1C(=O)[C@@]23C(=O)OC[C@]4(C(=O)CCC(C)(C)[C@H]4C=O)[C@@H]2CC[C@@H]1[C@H]3OC(=O)c1ccccc1C(=O)Oc1ccc(-c2cc(=S)ss2)cc1
- IC50 (A549): 7.45 µM
- IC50 (Bel-7402): 3.26 µM
- IC50 (K562): 4.25 µM
- IC50 (L02): 26.2 µM
- Activity [1]: Active
- IC50 (SGC-7901): 5.93 µM
- IC50 (PBMC): 31.4 µM

SMILES: C=C1C(=O)[C@]23[C@H](O)[C@H]1CC[C@H]2[C@@]12CO[C@]3(O)[C@@H](O)[C@@H]1C(C)(C)CC[C@@H]2O [ORIDONIN]
- IC50 (A549): 17.8 µM
- IC50 (Bel-7402): 8.31 µM
- IC50 (L02): 18.7 µM
- IC50 (SGC-7901): 7.87 µM
- IC50 (PBMC): > 50 µM

SMILES: C=C1C(=O)[C@@]23C(=O)OC[C@]4([C@@H](OC(C)=O)CCC(C)(C)[C@H]4C=O)[C@@H]2CC[C@@H]1[C@H]3OC(=O)CCC(=O)Oc1ccc(-c2cc(=S)ss2)cc1
- IC50 (A549): 27.5 µM
- IC50 (Bel-7402): 9.73 µM
- IC50 (K562): 15.3 µM
- IC50 (L02): > 50 µM
- Activity [1]: Active
- IC50 (SGC-7901): 17.9 µM
- IC50 (PBMC): 25.9 µM

SMILES: C=C1C(=O)[C@]23[C@H](OC(=O)CCC(=O)Oc4ccc(-c5cc(=S)ss5)cc4)[C@H]1CC[C@H]2[C@@]12CO[C@]3(O)[C@@H](O)[C@@H]1C(C)(C)CCC2=O
- IC50 (A549): 9.78 µM
- IC50 (Bel-7402): 3.52 µM
- IC50 (K562): 3.66 µM
- IC50 (L02): > 50 µM
- IC50 (SGC-7901): 12.5 µM
- IC50 (PBMC): 29.6 µM

SMILES: C=C1C(=O)[C@@]23C(=O)OC[C@]4(C(=O)CCC(C)(C)[C@H]4C=O)[C@@H]2CC[C@@H]1[C@H]3O
- IC50 (A549): 5.31 µM
- IC50 (Bel-7402): 4.67 µM
- IC50 (K562): 3.26 µM
- IC50 (L02): 29.7 µM
- IC50 (SGC-7901): 19.5 µM
- IC50 (PBMC): > 50 µM

SMILES: C=C1C(=O)[C@@]23C(=O)OC[C@]4(C(=O)CCC(C)(C)[C@H]4C=O)[C@@H]2CC[C@@H]1[C@H]3OC(=O)CCCCC1CCSS1 (stereo partly drawn)
- IC50 (A549): 7.92 µM
- IC50 (Bel-7402): 2.56 µM
- IC50 (K562): 2.59 µM
- IC50 (L02): 19.9 µM
- Activity [1]: Active
- IC50 (SGC-7901): 6.43 µM
- IC50 (PBMC): > 50 µM

SMILES: C=C1C(=O)[C@]23[C@H](O)[C@H]1CC[C@H]2[C@@]12CO[C@]3(O)[C@@H](O)[C@@H]1C(C)(C)CCC2=O
- IC50 (A549): 9.86 µM
- IC50 (Bel-7402): 3.88 µM
- IC50 (K562): 4.02 µM
- IC50 (L02): 23.4 µM
- IC50 (SGC-7901): 16.5 µM
- IC50 (PBMC): > 50 µM

SMILES: C=C1C(=O)[C@]23[C@H](OC(=O)CCCCC4CCSS4)[C@H]1CC[C@H]2[C@@]12CO[C@]3(O)[C@@H](O)[C@@H]1C(C)(C)CC[C@@H]2OC(C)=O (stereo partly drawn)
- IC50 (A549): 8.65 µM
- IC50 (Bel-7402): 2.25 µM
- IC50 (K562): 2.84 µM
- IC50 (L02): 41.1 µM
- Activity [1]: Active
- IC50 (SGC-7901): 6.02 µM
- IC50 (PBMC): 28.8 µM

SMILES: C=C1C(=O)[C@@]23C(=O)OC[C@]4([C@@H](OC(C)=O)CCC(C)(C)[C@H]4C=O)[C@@H]2CC[C@@H]1[C@H]3O
- IC50 (A549): 27.4 µM
- IC50 (Bel-7402): > 50 µM
- IC50 (K562): 8.96 µM
- IC50 (L02): > 50 µM
- IC50 (SGC-7901): 49.8 µM
- IC50 (PBMC): > 50 µM

SMILES: C=C1C(=O)[C@]23[C@H](O)[C@H]1CC[C@H]2[C@@]12CO[C@@]3(O)[C@@H](O)[C@@H]1C(C)(C)CC[C@@H]2OC(C)=O
- IC50 (A549): 13.5 µM
- IC50 (Bel-7402): 3.59 µM
- IC50 (K562): 4.92 µM
- IC50 (L02): 22.4 µM
- IC50 (SGC-7901): 6.45 µM
- IC50 (PBMC): > 50 µM

SMILES: C=C1C(=O)[C@]23[C@H](OC(=O)CCCC(=O)Oc4ccc(-c5cc(=S)ss5)cc4)[C@H]1CC[C@H]2[C@@]12CO[C@]3(O)[C@@H](O)[C@@H]1C(C)(C)CCC2=O
- IC50 (A549): 4.38 µM
- IC50 (Bel-7402): 3.04 µM
- IC50 (K562): 3.84 µM
- IC50 (L02): 21 µM
- IC50 (SGC-7901): 6.59 µM
- IC50 (PBMC): 17.2 µM

SMILES: C=C1C(=O)[C@]23[C@H](OC(=O)c4ccccc4C(=O)Oc4ccc(-c5cc(=S)ss5)cc4)[C@H]1CC[C@H]2[C@@]12CO[C@]3(O)[C@@H](O)[C@@H]1C(C)(C)CCC2=O
- IC50 (A549): 7.69 µM
- IC50 (Bel-7402): 5.34 µM
- IC50 (K562): 4.8 µM
- IC50 (L02): 42.6 µM
- Activity [1]: Active
- IC50 (SGC-7901): 14.9 µM
- IC50 (PBMC): > 50 µM

SMILES: C=C1C(=O)[C@]23[C@H](OC(=O)CCC(=O)Oc4ccc(-c5cc(=S)ss5)cc4)[C@H]1CC[C@H]2[C@@]12CO[C@]3(O)[C@@H](O)[C@@H]1C(C)(C)CC[C@@H]2OC(C)=O
- IC50 (A549): 6.34 µM
- IC50 (Bel-7402): 2.87 µM
- IC50 (K562): 2.54 µM
- IC50 (L02): 23.2 µM
- IC50 (SGC-7901): 5.49 µM
- IC50 (PBMC): 44.1 µM

SMILES: Oc1ccc(-c2cc(=S)ss2)cc1
- IC50 (A549): > 50 µM
- IC50 (Bel-7402): > 50 µM
- IC50 (K562): > 50 µM
- IC50 (L02): > 50 µM
- IC50 (SGC-7901): > 50 µM
- IC50 (PBMC): > 50 µM

SMILES: O=c1[nH]cc(F)c(=O)[nH]1 [FLUOROURACIL]
- IC50 (Bel-7402): 17.6 µM
- IC50 (K562): 4.02 µM
- IC50 (L02): > 50 µM
- IC50 (SGC-7901): 6.38 µM
- IC50 (PBMC): > 50 µM

SMILES: C=C1C(=O)[C@@]23C(=O)OC[C@]4([C@@H](OC(C)=O)CCC(C)(C)[C@H]4C=O)[C@@H]2CC[C@@H]1[C@H]3OC(=O)CCCC(=O)Oc1ccc(-c2cc(=S)ss2)cc1
- IC50 (A549): 14.8 µM
- IC50 (Bel-7402): 4.59 µM
- IC50 (K562): 3.27 µM
- IC50 (L02): > 50 µM
- Activity [1]: Active
- IC50 (SGC-7901): 7.66 µM
- IC50 (PBMC): 30.7 µM

SMILES: C=C1C(=O)[C@]23[C@H](OC(=O)CCCC(=O)Oc4ccc(-c5cc(=S)ss5)cc4)[C@H]1CC[C@H]2[C@@]12CO[C@]3(O)[C@@H](O)[C@@H]1C(C)(C)CC[C@@H]2OC(C)=O
- IC50 (A549): 9.76 µM
- IC50 (Bel-7402): 1.94 µM
- IC50 (K562): 2.02 µM
- IC50 (L02): 14.7 µM
- IC50 (SGC-7901): 5.36 µM
- IC50 (PBMC): > 50 µM

SMILES: C=C1C(=O)[C@@]23C(=O)OC[C@]4([C@@H](OC(C)=O)CCC(C)(C)[C@H]4C=O)[C@@H]2CC[C@@H]1[C@H]3OC(=O)CCCCC1CCSS1 (stereo partly drawn)
- IC50 (A549): 19.9 µM
- IC50 (Bel-7402): 4.58 µM
- IC50 (K562): 6.75 µM
- IC50 (L02): 36.5 µM
- Activity [1]: Active
- IC50 (SGC-7901): 10 µM
- IC50 (PBMC): > 50 µM
